# The source made the active and inactive calls. No cut-off for these calls is given here. Where a SMILES comes first, the peptide text is derived from it.
# Tests used:
# [1] = target: T1, Orexin/Hypocretin receptor type 1 (Homo sapiens) (UniProt O43613); assay: Agonist activity at human OX1 receptor overexpressed in CHO-RD-HGA16 cells assessed as calcium mobilization at 10 uM after 15 mins by fluorescence assay relative to control; format: functional, cell-based
# T1 sequence (whole entry): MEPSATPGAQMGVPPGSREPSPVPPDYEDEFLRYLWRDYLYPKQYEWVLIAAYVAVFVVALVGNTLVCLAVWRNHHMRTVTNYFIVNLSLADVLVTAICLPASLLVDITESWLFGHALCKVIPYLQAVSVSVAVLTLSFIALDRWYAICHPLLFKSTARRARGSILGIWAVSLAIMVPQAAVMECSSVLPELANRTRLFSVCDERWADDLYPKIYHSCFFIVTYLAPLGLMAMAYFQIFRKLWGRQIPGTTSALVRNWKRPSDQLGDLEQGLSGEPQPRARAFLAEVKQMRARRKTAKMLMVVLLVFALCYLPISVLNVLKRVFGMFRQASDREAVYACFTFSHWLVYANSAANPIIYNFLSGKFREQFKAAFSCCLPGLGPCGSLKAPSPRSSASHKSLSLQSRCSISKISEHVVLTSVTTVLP
# [2] = target: T2, Orexin receptor type 2 (Homo sapiens) (UniProt O43614); assay: Agonist activity at human OX2 receptor overexpressed in CHO-RD-HGA16 cells assessed as calcium mobilization at 10 uM after 15 mins by fluorescence assay relative to control; format: functional, cell-based
# T2 sequence (whole entry): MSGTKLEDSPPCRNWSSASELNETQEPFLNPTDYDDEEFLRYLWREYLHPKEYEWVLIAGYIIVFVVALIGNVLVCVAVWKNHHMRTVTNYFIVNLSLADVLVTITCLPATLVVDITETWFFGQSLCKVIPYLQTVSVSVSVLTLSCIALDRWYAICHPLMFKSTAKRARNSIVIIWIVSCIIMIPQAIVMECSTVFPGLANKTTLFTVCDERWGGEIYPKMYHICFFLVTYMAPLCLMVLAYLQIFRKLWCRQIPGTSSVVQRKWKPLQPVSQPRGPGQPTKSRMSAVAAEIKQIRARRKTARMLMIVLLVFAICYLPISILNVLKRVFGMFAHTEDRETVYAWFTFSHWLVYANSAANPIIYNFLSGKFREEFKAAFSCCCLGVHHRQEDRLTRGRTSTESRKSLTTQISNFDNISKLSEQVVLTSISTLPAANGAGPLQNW
# Orexin receptor type 2 = target: T3, Orexin receptor type 2 (Homo sapiens, UniProt O43614); assay: Agonist activity at human OX2 receptor overexpressed in CHO-RD-HGA16 cells assessed as calcium mobilization after 15 mins by fluorescence assay; format: functional, cell-based
# T3 sequence (O43614 whole entry): T2 sequence (whole entry)
# Homo sapiens = organism: Homo sapiens; assay: Selectivity ratio of EC50 for human OX2 receptor to EC50 for human OX1 receptor
# [3] = target: T4, Orexin/Hypocretin receptor type 1 (Homo sapiens, UniProt O43613); assay: Agonist activity at human OX1 receptor overexpressed in CHO-RD-HGA16 cells assessed as calcium mobilization after 15 mins by fluorescence assay; format: functional, cell-based
# T4 sequence (O43613 whole entry): T1 sequence (whole entry)
# Procedure, shortened: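 EC50 from 8-point half-log concentration-response curves. Values are means of at least three independent experiments in duplicate, with SEM, or means of two independent duplicate experiments.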
Activity [1],Activity [2],Calcium response at 10 uM relative to control [1] [%],Percent activation at 10 uM [2] [%],Compound,other results
inactive,inactive,,,CC[C@H](C)[C@H](NC(=O)CNC(=O)[C@H](C)NC(=O)[C@H](C)NC(=O)[C@H](Cc1cnc[nH]1)NC(=O)[C@H](CC(N)=O)NC(=O)CNC(=O)[C@H](C)NC(=O)CNC(=O)[C@H](Cc1cnc[nH]1)NC(=O)[C@H](CC(C)C)NC(=O)[C@H](CC(C)C)NC(=O)[C@H](CCC(=O)O)NC(=O)[C@@H](N)Cc1ccc(O)cc1)C(=O)N[C@@H](C)C(=O)N[C@H](C(=O)N[C@@H](CC(C)C)C(N)=O)[C@@H](C)O (H-YELLHGAGNHAAGIATL-NH2),
inactive,inactive,,,CC(C)C[C@H](NC(=O)[C@@H](NC(=O)[C@H](CC(C)C)NC(=O)[C@H](C)NC(=O)CNC(=O)[C@H](C)NC(=O)[C@H](C)NC(=O)[C@H](Cc1cnc[nH]1)NC(=O)[C@H](CC(N)=O)NC(=O)CNC(=O)[C@H](C)NC(=O)CNC(=O)[C@H](Cc1cnc[nH]1)NC(=O)[C@H](CC(C)C)NC(=O)[C@H](CC(C)C)NC(=O)[C@H](CCC(=O)O)NC(=O)[C@@H](N)Cc1ccc(O)cc1)[C@@H](C)O)C(N)=O (H-YELLHGAGNHAAGALTL-NH2),
,,< 50,< 50,CC[C@H](C)[C@H](NC(=O)[C@H](C)NC(=O)[C@H](C)NC(=O)[C@H](C)NC(=O)[C@H](Cc1cnc[nH]1)NC(=O)[C@H](CC(N)=O)NC(=O)CNC(=O)[C@H](C)NC(=O)CNC(=O)[C@H](Cc1cnc[nH]1)NC(=O)[C@H](CC(C)C)NC(=O)[C@H](CC(C)C)NC(=O)[C@H](CCC(=O)O)NC(=O)[C@@H](N)Cc1ccc(O)cc1)C(=O)N[C@@H](CC(C)C)C(=O)N[C@H](C(=O)N[C@@H](CC(C)C)C(N)=O)[C@@H](C)O (H-YELLHGAGNHAAAILTL-NH2),
,inactive,< 50,,CC[C@H](C)[C@H](NC(=O)CNC(=O)[C@H](C)NC(=O)[C@H](C)NC(=O)[C@H](Cc1cnc[nH]1)NC(=O)[C@H](CC(N)=O)NC(=O)CNC(=O)[C@H](C)NC(=O)CNC(=O)[C@H](Cc1cnc[nH]1)NC(=O)[C@H](CC(C)C)NC(=O)[C@H](CC(C)C)NC(=O)[C@H](CCC(=O)O)NC(=O)[C@@H](N)Cc1ccc(O)cc1)C(=O)N[C@@H](CC(C)C)C(=O)N[C@H](C(=O)N[C@@H](C)C(N)=O)[C@@H](C)O (H-YELLHGAGNHAAGILTA-NH2),
inactive,inactive,,,CC[C@@H](C)[C@@H](NC(=O)CNC(=O)[C@H](C)NC(=O)[C@H](C)NC(=O)[C@H](Cc1cnc[nH]1)NC(=O)[C@H](CC(N)=O)NC(=O)CNC(=O)[C@H](C)NC(=O)CNC(=O)[C@H](Cc1cnc[nH]1)NC(=O)[C@H](CC(C)C)NC(=O)[C@H](CC(C)C)NC(=O)[C@H](CCC(=O)O)NC(=O)[C@@H](N)Cc1ccc(O)cc1)C(=O)N[C@@H](CC(C)C)C(=O)N[C@H](C(=O)N[C@@H](CC(C)C)C(N)=O)[C@@H](C)O,
,,< 50,,CC[C@H](C)[C@H](NC(=O)CNC(=O)[C@H](C)NC(=O)[C@H](C)NC(=O)[C@H](Cc1cnc[nH]1)NC(=O)[C@H](CC(N)=O)NC(=O)CNC(=O)[C@H](CO)NC(=O)[C@H](C)NC(=O)[C@H](CCC(N)=O)NC(=O)[C@H](CC(C)C)NC(=O)[C@H](CC(C)C)NC(=O)[C@H](CCCNC(=N)N)NC(=O)[C@@H](N)CCC(N)=O)C(=O)N[C@@H](CC(C)C)C(=O)N[C@H](C(=O)N[C@@H](CCSC)C(N)=O)[C@@H](C)O (H-QRLLQASGNHAAGILTM-NH2),EC50 (Orexin receptor type 2): 1040 nM
,,< 50,< 50,CC[C@H](C)[C@H](NC(=O)CNC(=O)[C@H](C)NC(=O)[C@H](C)NC(=O)[C@H](Cc1cnc[nH]1)NC(=O)[C@H](CC(N)=O)NC(=O)CNC(=O)[C@H](C)NC(=O)CNC(=O)[C@H](Cc1cnc[nH]1)NC(=O)[C@H](CC(C)C)NC(=O)[C@H](CC(C)C)NC(=O)[C@H](CCC(=O)O)NC(=O)[C@@H](N)Cc1ccc(O)cc1)C(=O)N[C@@H](CC(C)C)C(=O)N[C@@H](C)C(=O)N[C@@H](CC(C)C)C(N)=O (H-YELLHGAGNHAAGILAL-NH2),
inactive,,,< 50,CC[C@H](C)[C@H](NC(=O)CNC(=O)[C@H](C)NC(=O)[C@H](C)NC(=O)[C@H](Cc1cnc[nH]1)NC(=O)[C@@H](CC(N)=O)NC(=O)CNC(=O)[C@H](C)NC(=O)CNC(=O)[C@H](Cc1cnc[nH]1)NC(=O)[C@H](CC(C)C)NC(=O)[C@H](CC(C)C)NC(=O)[C@H](CCC(=O)O)NC(=O)[C@@H](N)Cc1ccc(O)cc1)C(=O)N[C@@H](CC(C)C)C(=O)N[C@H](C(=O)N[C@@H](CC(C)C)C(N)=O)[C@@H](C)O,
inactive,inactive,,,CC[C@H](C)[C@H](NC(=O)CNC(=O)[C@H](C)NC(=O)[C@H](C)NC(=O)[C@H](Cc1cnc[nH]1)NC(=O)[C@H](CC(N)=O)NC(=O)CNC(=O)[C@H](C)NC(=O)CNC(=O)[C@H](Cc1cnc[nH]1)NC(=O)[C@H](CC(C)C)NC(=O)[C@H](CC(C)C)NC(=O)[C@H](CCC(=O)O)NC(=O)[C@@H](N)Cc1ccc(O)cc1)C(=O)N[C@@H](CC(C)C)C(=O)N[C@@H](C(=O)N[C@@H](CC(C)C)C(N)=O)[C@H](C)O,
inactive,inactive,,,CC[C@H](C)[C@H](NC(=O)CNC(=O)[C@H](C)NC(=O)[C@H](C)NC(=O)[C@H](Cc1cnc[nH]1)NC(=O)[C@H](CC(N)=O)NC(=O)CNC(=O)[C@H](C)NC(=O)CNC(=O)[C@H](Cc1cnc[nH]1)NC(=O)[C@H](CC(C)C)NC(=O)[C@H](CC(C)C)NC(=O)[C@H](CCC(=O)O)NC(=O)[C@@H](N)Cc1ccc(O)cc1)C(=O)N[C@@H](CC(C)C)C(=O)N[C@H](C(=O)N[C@H](CC(C)C)C(N)=O)[C@@H](C)O,
,,< 50,,CC[C@H](C)[C@H](NC(=O)CNC(=O)[C@H](C)NC(=O)[C@H](C)NC(=O)[C@H](Cc1cnc[nH]1)NC(=O)[C@H](CC(N)=O)NC(=O)CNC(=O)[C@H](C)NC(=O)CNC(=O)[C@@H](N)Cc1cnc[nH]1)C(=O)N[C@@H](CC(C)C)C(=O)N[C@H](C(=O)N[C@@H](CC(C)C)C(N)=O)[C@@H](C)O (H-HGAGNHAAGILTL-NH2),
inactive,,,< 50,CC[C@H](C)[C@H](NC(=O)CNC(=O)[C@@H](C)NC(=O)[C@H](C)NC(=O)[C@H](Cc1cnc[nH]1)NC(=O)[C@H](CC(N)=O)NC(=O)CNC(=O)[C@H](C)NC(=O)CNC(=O)[C@H](Cc1cnc[nH]1)NC(=O)[C@H](CC(C)C)NC(=O)[C@H](CC(C)C)NC(=O)[C@H](CCC(=O)O)NC(=O)[C@@H](N)Cc1ccc(O)cc1)C(=O)N[C@@H](CC(C)C)C(=O)N[C@H](C(=O)N[C@@H](CC(C)C)C(N)=O)[C@@H](C)O,
inactive,,,< 50,CC[C@H](C)[C@H](NC(=O)CNC(=O)[C@H](C)NC(=O)[C@H](C)NC(=O)[C@H](Cc1cnc[nH]1)NC(=O)[C@H](CC(N)=O)NC(=O)CNC(=O)[C@H](C)NC(=O)CNC(=O)[C@H](Cc1cnc[nH]1)NC(=O)[C@H](CC(C)C)NC(=O)[C@H](CC(C)C)NC(=O)[C@H](CCC(=O)O)NC(=O)[C@@H](N)Cc1ccc(O)cc1)C(=O)N[C@H](CC(C)C)C(=O)N[C@H](C(=O)N[C@@H](CC(C)C)C(N)=O)[C@@H](C)O,
,,,,CC[C@H](C)[C@H](NC(=O)CNC(=O)[C@H](C)NC(=O)[C@H](C)NC(=O)[C@H](Cc1cnc[nH]1)NC(=O)[C@H](CC(N)=O)NC(=O)CNC(=O)[C@H](C)NC(=O)CNC(=O)[C@H](Cc1cnc[nH]1)NC(=O)[C@H](CC(C)C)NC(=O)[C@@H](CC(C)C)NC(=O)[C@H](CCC(=O)O)NC(=O)[C@@H](N)Cc1ccc(O)cc1)C(=O)N[C@@H](CC(C)C)C(=O)N[C@H](C(=O)N[C@@H](CC(C)C)C(N)=O)[C@@H](C)O,Ratio EC50 (Homo sapiens): 0.5; EC50 (Orexin receptor type 2): 263 nM; EC50 [3]: 526 nM
